Results of several laboratories.
Lines come from different studies, so protocols differ.
Cell line: MCF7
Read-out: cell growth or viability

| SMILES | technique | time | IC50 |
| --- | --- | --- | --- |
| Nc1ccn([C@@H]2O[C@H](CO)[C@@H](O)C2(F)F)c(=O)n1 | MTT | 24 h | 2.75 µg/mL |
| COc1cc(C=O)ccc1OC1=C(Cl)C(=O)c2ccccc2C1=O | MTT | 24 h | 41.5 µg/mL |
| O=C1C(=Nc2ccc(Cl)cc2)c2ccccc2N1Cc1ccc([N+](=O)[O-])cc1 | MTT | 48 h | 2.65 µM |
| COc1cccc2c1C(=O)c1c(O)c3c(c(O)c1C2=O)C[C@@](O)(C(=O)CO)C[C@@H]3O[C@H]1C[C@H](N)[C@H](O)[C@H](C)O1 | MTT |  | 5.8 µg/mL |
| O=C(C=Cc1ccc(OCCOc2ccc(C=CC(=O)c3cccs3)cc2)cc1)c1cccs1 | MTT | 48 h | 11.5 µM |
| NS(=O)(=O)c1ccc(-n2nc(C(=O)NN3C(=O)CCC3=O)cc2-c2ccccc2)cc1 | fluorescence | 48 h | 32.5 µM |
| O=[N+]([O-])c1ccc(NC(=S)N/N=C/c2cccc3cc4ccccc4nc23)cc1 | MTT | 48 h | > 50 µM |
| O=C(O)c1c[nH]c2ccc(Oc3ccccc3)cc2c1=O | MTT | 48 h | 287 µM |
| COc1cccc(N=C2SCC(=O)N2c2nnc(-c3ccc(C(F)(F)F)cc3N=C3SCC(=O)N3c3cccc(OC)c3)s2)c1 | MTT |  | 78.3 µM |
| O=[N+]([O-])c1cc(Br)c(O)c(C=NNc2ccc(Cl)cc2)c1 | MTT | 24 h | 10.1 µM |
| COc1ccc(N(Cc2csc(-c3ccc(Br)cc3)n2)C(=O)CCCCCC(=O)NO)cc1 | MTT | 72 h | 9.21 µM |
| Cc1ccc(CN2C(=O)C(=Nc3c(C(C)C)cccc3C(C)C)c3ccccc32)cc1 | MTT | 48 h | 53.1 µM |
| O=C(/C=C/c1ccc(F)cc1)c1nc2ccccc2n1Cc1cn([C@@H]2O[C@H](CO)[C@H](O)[C@H](O)[C@H]2O)nn1 | LDH | 48 h | 1.99 µM |
| O=C1C(=Nc2ccc(Cl)cc2)c2ccccc2N1Cc1cccc(Cl)c1 | MTT | 48 h | 9.41 µM |
| CC(=O)O[C@H]1C(=O)[C@@]2(C)[C@H]([C@H](OC(=O)c3ccccc3)[C@]3(O)C[C@H](OC(=O)[C@H](O)[C@@H](NC(=O)c4ccccc4)c4ccccc4)C(C)=C1C3(C)C)[C@]1(OC(C)=O)CO[C@@H]1C[C@@H]2O | MTT | 48 h | > 100 µM |
| Clc1ccc(Cn2nc(-c3nc(-c4ccccc4)no3)c3ccccc32)c(Cl)c1 |  | 48 h | 66.5 µM |
| Cc1cccc(N=C2C(=O)N(Cc3ccccc3)c3ccccc32)c1 | MTT | 48 h | 8.11 µM |
| C/C(=N\C(=N)/N=C(\C)c1c(O)c2ccccc2oc1=O)c1c(O)c2ccccc2oc1=O | MTT | 48 h | 19.6 µM |
| Cc1ccc(NNc2nc3c(Cl)cc(Cl)cc3c(=O)n2-c2ccccc2)cc1 | MTT | 48 h | > 200 µM |
| Cc1nc2ccc(-c3ccc(OCc4ccccc4)c(F)c3)cc2c(O)c1C(=O)O | MTT | 48 h | ≥ 100 µM |
| C[C@H]1[C@H](C)CC[C@]2(C)CC[C@]3(C)C(=CC(=O)[C@@H]4[C@@]5(C)CC[C@@H](O)[C@](C)(C(=O)NCc6cn(-c7ccc(Cl)cc7)nn6)[C@@H]5CC[C@]43C)[C@H]12 | MTT | 24 h | 134 µM |
| O=C1CS/C(=N\c2ccc(F)cc2O)N1c1nnc(-c2ccc(C(F)(F)F)cc2/N=C2\SCC(=O)N2c2ccc(F)cc2O)s1 | MTT |  | 18.1 µM |
| CCCN1CC(Oc2ccc([C@@H]3c4[nH]c5ccccc5c4C[C@@H](C)N3CC(C)(C)F)cc2)C1 |  |  | 0.00794 µM |
